Measurements as given in ChEMBL document CHEMBL1147671, “Application of the Goldilocks effect to the design of potent and selective inhibitors of phenylethanolamine N-methyltransferase: balancing pKa and steric effects in the optimization of 3-methyl-1,2,3,4-tetrahydroisoquinoline inhibitors by beta-fluorination” (J Med Chem, 2006).

What was measured:
[1] = biological target: T1, Adrenergic receptor alpha-2 (Rattus norvegicus, UniProt P22086+P19328+P22909); assay: Displacement of [3H]clonidine from alpha-2 adrenergic receptor in Sprague-Dawley rat cortex
T1 sequence (P22086 whole entry): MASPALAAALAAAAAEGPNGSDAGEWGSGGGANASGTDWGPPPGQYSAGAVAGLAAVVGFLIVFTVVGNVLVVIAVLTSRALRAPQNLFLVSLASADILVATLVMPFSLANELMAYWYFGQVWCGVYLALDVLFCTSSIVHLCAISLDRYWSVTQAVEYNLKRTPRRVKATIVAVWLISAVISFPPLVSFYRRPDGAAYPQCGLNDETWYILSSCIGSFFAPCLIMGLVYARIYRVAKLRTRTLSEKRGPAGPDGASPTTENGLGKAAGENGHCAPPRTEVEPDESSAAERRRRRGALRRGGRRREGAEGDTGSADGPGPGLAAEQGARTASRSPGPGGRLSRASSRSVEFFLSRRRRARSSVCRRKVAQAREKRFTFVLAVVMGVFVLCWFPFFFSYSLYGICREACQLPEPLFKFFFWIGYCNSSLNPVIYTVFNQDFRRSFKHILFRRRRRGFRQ
T1 sequence (P19328 whole entry): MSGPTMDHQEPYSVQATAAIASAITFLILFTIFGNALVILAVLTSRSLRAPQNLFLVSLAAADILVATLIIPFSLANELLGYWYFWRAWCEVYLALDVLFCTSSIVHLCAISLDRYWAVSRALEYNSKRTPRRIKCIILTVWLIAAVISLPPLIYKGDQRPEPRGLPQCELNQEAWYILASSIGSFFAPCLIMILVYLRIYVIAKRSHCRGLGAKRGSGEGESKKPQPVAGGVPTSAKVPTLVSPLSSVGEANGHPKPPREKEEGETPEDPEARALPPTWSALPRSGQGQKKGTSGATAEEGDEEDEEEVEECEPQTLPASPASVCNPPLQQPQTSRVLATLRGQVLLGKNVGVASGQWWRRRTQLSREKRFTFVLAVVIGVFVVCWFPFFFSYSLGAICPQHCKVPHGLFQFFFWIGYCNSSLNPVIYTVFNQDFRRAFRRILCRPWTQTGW
T1 sequence (P22909 whole entry): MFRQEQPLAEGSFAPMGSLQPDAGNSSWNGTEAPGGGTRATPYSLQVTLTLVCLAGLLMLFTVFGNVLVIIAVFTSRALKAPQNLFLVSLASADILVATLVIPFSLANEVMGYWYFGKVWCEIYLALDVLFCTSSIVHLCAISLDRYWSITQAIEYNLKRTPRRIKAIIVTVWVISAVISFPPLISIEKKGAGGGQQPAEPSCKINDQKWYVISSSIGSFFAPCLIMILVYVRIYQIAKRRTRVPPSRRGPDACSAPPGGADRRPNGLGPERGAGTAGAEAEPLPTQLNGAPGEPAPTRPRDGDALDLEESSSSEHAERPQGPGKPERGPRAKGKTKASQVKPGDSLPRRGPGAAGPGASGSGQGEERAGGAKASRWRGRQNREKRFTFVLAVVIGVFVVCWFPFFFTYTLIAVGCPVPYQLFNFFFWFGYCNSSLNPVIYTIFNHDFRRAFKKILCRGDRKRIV
Summary of the method: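 Male rat cortex homogenised in ice-cold 50 mM Tris/HCl (pH 7.7 at 25 °C), washed by three 50,000 × g spins. Membranes incubated with [3H]clonidine (final 2.0 nM) and 5 test concentrations over a 16-fold range, 25 °C for 30 min. Bound ligand collected by vacuum filtration onto GF/B filters and counted by scintillation. Nonspecific binding defined with 2 μM phentolamine. Run in quadruplicate; IC50 by log-probit, Ki by Cheng-Prusoff.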

[2] = Dissociation constant, pKa of the compound; assay type: physicochemical
[3] = biological target: T2, Phenylethanolamine N-methyltransferase (Homo sapiens, UniProt P11086); assay: Binding affinity to human PNMT
T2 sequence (P11086 whole entry): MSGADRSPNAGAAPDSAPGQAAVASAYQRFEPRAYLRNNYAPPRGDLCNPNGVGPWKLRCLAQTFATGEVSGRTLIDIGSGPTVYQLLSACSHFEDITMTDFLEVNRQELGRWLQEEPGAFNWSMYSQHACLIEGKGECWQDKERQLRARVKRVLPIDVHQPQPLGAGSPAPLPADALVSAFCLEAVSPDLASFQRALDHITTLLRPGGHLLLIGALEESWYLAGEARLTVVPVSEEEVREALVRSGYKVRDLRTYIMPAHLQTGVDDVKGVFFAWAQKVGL

Row | Compound | Ki [1] [µM] | pKa [2] | Ki [3] [µM]
1 | NS(=O)(=O)c1ccc2c(c1)CNC(C(F)F)C2 (stereo not drawn) | > 1000 |  | 
2 | FC(F)C1Cc2ccc(C(F)(F)F)cc2CN1 (racemic) | 190 |  | 
3 | O=S(=O)(Nc1ccc(Cl)cc1)c1ccc2c(c1)CNC(C(F)F)C2 (racemic) | > 1000 |  | 
4 | CCCCNS(=O)(=O)c1ccc2c(c1)CNC(C(F)F)C2 (racemic) | > 1000 |  | 
5 | CCNS(=O)(=O)c1ccc2c(c1)CNC(C(F)F)C2 (racemic) | > 1000 |  | 
6 | N#Cc1ccc2c(c1)CNC(C(F)F)C2 (racemic) | > 1000 |  | 
7 | CS(=O)(=O)c1ccc2c(c1)CNC(C(F)F)C2 (racemic) | 2500 |  | 
8 | FC(F)C1Cc2ccc(I)cc2CN1 (racemic) | > 1000 |  | 
9 | CCCNS(=O)(=O)c1ccc2c(c1)CNC(C(F)F)C2 (racemic) | > 1000 |  | 
10 | O=S(=O)(Nc1ccc(Cl)cc1)c1ccc2c(c1)CNC(C(F)(F)F)C2 (racemic) | > 1000 |  | 
11 | COCCCNS(=O)(=O)c1ccc2c(c1)CNC(C(F)F)C2 (racemic) | > 1000 |  | 
12 | COCCCNS(=O)(=O)c1ccc2c(c1)CNC(C(F)(F)F)C2 (racemic) | > 1000 |  | 
13 | O=[N+]([O-])c1ccc(NS(=O)(=O)c2ccc3c(c2)CNC(C(F)(F)F)C3)cc1 (racemic) | > 1000 |  | 110

The next lines start with the values.

Row | Ki [1] [µM] | pKa [2] | Ki [3] [µM] | Compound
14 | > 1000 | 5.83 |  | O=[N+]([O-])c1ccc2c(c1)CNC(C(F)F)C2 (racemic)
15 | > 1000 |  |  | O=[N+]([O-])c1ccc(NS(=O)(=O)c2ccc3c(c2)CNC(C(F)F)C3)cc1 (racemic)
16 | > 1000 |  |  | O=S(=O)(NCC(F)(F)F)c1ccc2c(c1)CNC(C(F)(F)F)C2 (racemic)
17 | > 1000 |  |  | O=S(=O)(NCC(F)(F)F)c1ccc2c(c1)CNC(C(F)F)C2 (racemic)
18 | 150 | 6.42 |  | FC(F)C1Cc2ccccc2CN1 (racemic)
19 | 230 | 6.12 |  | FC(F)C1Cc2ccc(Br)cc2CN1 (racemic)
